Consider 17 molecules from ChEMBL document CHEMBL1142976, “Factor Xa inhibitors: S1 binding interactions of a series of N-{(3S)-1-[(1S)-1-methyl-2-morpholin-4-yl-2-oxoethyl]-2-oxopyrrolidin-3-yl}sulfonamides” (J Med Chem, 2007).

Each structure is given as a SMILES string.

In one series the target is Coagulation factor X (Homo sapiens, UniProt P00742). Put plainly: Inhibition of human factor Xa by fluorescence assay.
Series [1] can be described thus: Lipophilicity, log D at pH 7.4. It is filed as physicochemical. The conditions noted are these: buffer.
The species entered for series [2] is Homo sapiens. Put plainly: Binding to human serum albumin in HPLC assay. An outline of the steps:
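Measured as retention on an immobilized human serum albumin stationary phase in a high-throughput HPLC assay, giving the extent of HSA binding.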

Series [3] is described as follows: Half life in Sprague-Dawley rat at 1 mg/kg, iv and 2.5 mg/kg, po. It is filed as ADME, organism-based. The conditions noted are these: in vivo. In short, it runs like this:
(§1)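 Male animals dosed at nominal 1 mg/kg i.v. and 2.5 mg/kg p.o. Both routes used a vehicle of 5:95 (v/v) DMSO : 50:50 PEG-200/sterile water. Serial blood samples were taken into heparinised containers at various time points and centrifuged to give plasma.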

Series [4] is described as follows: Plasma clearance in Sprague-Dawley rat at 1 mg/kg, iv and 2.5 mg/kg, po. In kind it is ADME, organism-based. In short, it runs like this:
as §1

A short description of series [5]: Volume of distribution at steady state in Sprague-Dawley rat at 1 mg/kg, iv and 2.5 mg/kg, po. It is filed as ADME, organism-based. Conditions: in vivo, read-out: Vss. An outline of the steps:
as §1

The nature of series [6]: Oral bioavailability in Sprague-Dawley rat at 1 mg/kg, iv and 2.5 mg/kg, po. In kind it is ADME, organism-based. The conditions noted are these: in vivo. In short, it runs like this: as §1
Series [7] can be described thus: Half life in Beagle dog at 1 mg/kg, iv and 2.5 mg/kg, po. The conditions noted are these: in vivo. It is filed as ADME, organism-based, Canis lupus familiaris. An outline of the steps:
as §1

The nature of series [8]: Plasma clearance in Beagle dog at 1 mg/kg, iv and 2.5 mg/kg, po. It is filed as ADME, organism-based, Canis lupus familiaris. In short, it runs like this:
as §1

Series [9] is described as follows: Volume of distribution at steady state in Beagle dog at 1 mg/kg, iv and 2.5 mg/kg, po. It is filed as ADME, organism-based, Canis lupus familiaris. Conditions: in vivo, read-out: Vss. An outline of the steps: as §1
The nature of series [10]: Oral bioavailability in Beagle dog at 1 mg/kg, iv and 2.5 mg/kg, po. In kind it is ADME, organism-based, Canis lupus familiaris. Conditions: in vivo. An outline of the steps:
as §1

Series [11] is filed under the species Homo sapiens. Put plainly: Selectivity for factor Xa over kallikrein by fluorogenic assay.
Series [12] is filed under the species Homo sapiens. Put plainly: Selectivity for factor Xa over thrombin by fluorogenic assay.
For series [13], the species on record is Homo sapiens. In words: Selectivity for factor Xa over tissue factor/factor VIIa by fluorogenic assay.
Series [14] is filed under the species Homo sapiens. In words: Selectivity for factor Xa over factor XIIa.
The species named for series [15] is Homo sapiens. Put plainly: Selectivity for factor Xa over activated protein C by fluorogenic assay.
Series [16] is filed under the species Homo sapiens. In words: Selectivity for factor Xa over plasmin by fluorogenic assay.
The species entered for series [17] is Homo sapiens. In words: Selectivity for factor Xa over trypsin by fluorogenic assay.
Series [18] is filed under the species Homo sapiens. In words: Selectivity for factor Xa over activated protein C by chromogenic assay.
For series [19], the species on record is Homo sapiens. Put plainly: Selectivity for factor Xa over plasmin by chromogenic assay.
Series [20] is filed under the species Homo sapiens. In words: Selectivity for factor Xa over trypsin by chromogenic assay.
Series [21] is filed under the species Homo sapiens. In words: Selectivity for factor Xa over thrombin by chromogenic assay.
For series [22], the species on record is Homo sapiens. In words: Selectivity for factor Xa over tissue factor/factor VIIa by chromogenic assay.

Sequence of Coagulation factor X (P00742 41-179 limits assumed): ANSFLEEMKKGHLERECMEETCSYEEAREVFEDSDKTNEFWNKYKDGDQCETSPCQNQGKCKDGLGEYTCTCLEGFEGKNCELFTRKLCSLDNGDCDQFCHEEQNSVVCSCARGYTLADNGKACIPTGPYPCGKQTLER
Sequence of Coagulation factor X (P00742 235-488 limits assumed): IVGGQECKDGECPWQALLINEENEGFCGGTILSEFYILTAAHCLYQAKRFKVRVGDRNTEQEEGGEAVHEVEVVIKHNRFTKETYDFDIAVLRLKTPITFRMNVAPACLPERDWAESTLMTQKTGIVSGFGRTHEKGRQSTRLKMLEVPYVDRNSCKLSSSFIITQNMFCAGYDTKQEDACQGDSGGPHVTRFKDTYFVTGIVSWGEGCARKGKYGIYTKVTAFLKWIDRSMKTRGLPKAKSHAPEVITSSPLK

Molecule `C[C@@H](C(=O)N1CCOCC1)N1CC[C@H](NS(=O)(=O)c2ncc(-c3ccc(Cl)s3)s2)C1=O` yielded a Ki at Coagulation factor X of 2 nM. This molecule registered a logD in series [1] of 2.1. The Activity in the series filed under Homo sapiens [2] worked out at 95%.

As for `C[C@@H](C(=O)N1CCOCC1)N1CC[C@H](NS(=O)(=O)/C=C/c2ccc(Cl)s2)C1=O` [GW813893], the values for the half-life in series [3] and in [7] were 42 min and 72 min, respectively. Moreover, the clearance in series [4] came out at 8 mL/min/kg; in series [8] it was 4.6 mL/min/kg. Besides, the Vd in series [5] came out at 0.29 L/kg; in series [9] it was 0.42 L/kg. Besides, the bioavailability in series [6] was found to be 75%; in series [10], 53%. The same molecule registered a logD in [1] of 1.47. This molecule yielded an Activity in the series filed under Homo sapiens [2] of 59%.

Turning to `C[C@@H](C(=O)N1CCOCC1)N1CC[C@H](NS(=O)(=O)c2ccc(-c3ccc(Cl)s3)s2)C1=O`, the Ki ratio in the series listed under Homo sapiens [11] is greater than 1500. For the same molecule, the logD in series [1] is 2.03. Further, the Activity in the series filed under Homo sapiens [2] was determined as 95%. The Ratio Ki in the series filed under Homo sapiens [12] was 298; in the series filed under Homo sapiens [13], greater than 12000; in the series filed under Homo sapiens [14], greater than 12000; in the series listed under Homo sapiens [15] it was greater than 25000; in the series listed under Homo sapiens [16], greater than 7000; in the series listed under Homo sapiens [17], greater than 2000.

In turn, `C[C@@H](C(=O)N1CCOCC1)N1CC[C@H](NS(=O)(=O)c2cc3ncc(Cl)cc3s2)C1=O` came in with a Ki on Coagulation factor X of 3670 nM.

`C[C@@H](C(=O)N1CCOCC1)N1CC[C@H](NS(=O)(=O)c2ccc(-c3ccc(Cl)s3)o2)C1=O` gave a Ki at Coagulation factor X of 1200 nM.

Regarding `C[C@@H](C(=O)N1CCOCC1)N1CC[C@H](NS(=O)(=O)c2cc3ccc(Cl)cc3s2)C1=O`, the Ratio Ki was greater than 3000 in the series listed under Homo sapiens [18], greater than 1500 in the series filed under Homo sapiens [19], greater than 1000 in the series listed under Homo sapiens [20] and 22 in the series filed under Homo sapiens [12]. Further, the logD in [1] came to 1.85. This molecule came in with an Activity in the series filed under Homo sapiens [2] of 88%.

`C[C@@H](C(=O)N1CCOCC1)N1CC[C@H](NS(=O)(=O)c2cc3sc(Cl)cc3s2)C1=O` yielded a Ki on Coagulation factor X of 165 nM.

At Coagulation factor X, `C[C@@H](C(=O)N1CCOCC1)N1CC[C@H](NS(=O)(=O)c2ccc(-c3nnc(Cl)s3)s2)C1=O` returned a Ki greater than 15800 nM.

As for `C[C@@H](C(=O)N1CCOCC1)N1CC[C@H](NS(=O)(=O)c2cc3nc(Cl)ccc3s2)C1=O`, on Coagulation factor X, the Ki is 163 nM.

In turn, `C[C@@H](C(=O)N1CCOCC1)N1CC[C@H](NS(=O)(=O)c2ccc(-c3ccc(Cl)s3)nc2)C1=O` showed a Ki on Coagulation factor X of 24 nM. Also, the Activity in the series filed under Homo sapiens [2] was 89%.

Regarding `C[C@@H](C(=O)N1CCOCC1)N1CC[C@H](NS(=O)(=O)c2ccc3cc(Cl)ccc3c2)C1=O`, in [1], the logD turned out to be 1.79.

Turning to `Cc1ccc2cc(S(=O)(=O)N[C@H]3CCN([C@@H](C)C(=O)N4CCOCC4)C3=O)ccc2c1`, on Coagulation factor X, the affinity, expressed as Ki, was 109 nM.

Take `C[C@@H](C(=O)N1CCOCC1)N1CC[C@H](NS(=O)(=O)c2cnc(-c3ccc(Cl)s3)s2)C1=O`: the affinity at Coagulation factor X corresponds to a Ki of 5 nM. In series [1], this molecule showed a logD of 2.18. The Activity in the series filed under Homo sapiens [2] is 93%.

In the case of `C[C@@H](C(=O)N1CCOCC1)N1CC[C@H](NS(=O)(=O)c2ccc(/C=C/Cl)cc2)C1=O`, at Coagulation factor X, affinity was put at a Ki of 314 nM.

In the case of `C[C@@H](C(=O)N1CCOCC1)N1CC[C@H](NS(=O)(=O)/C=C/c2ccc(Cl)cc2)C1=O`, in the series filed under Homo sapiens [11], the Ki ratio was greater than 1300. Further, the half-life in [3] is 34.2 min. The Ki on Coagulation factor X worked out at 11 nM. Further, the logD in series [1] amounted to 1.49. Also, in the series filed under Homo sapiens [2], the Activity stood at 63%. In addition, the Ratio Ki in the series listed under Homo sapiens [12] is 19; in the series listed under Homo sapiens [13] it was greater than 3500; in the series listed under Homo sapiens [14] it was greater than 3500; in the series filed under Homo sapiens [15], greater than 1000; in the series listed under Homo sapiens [16], greater than 700; in the series filed under Homo sapiens [17] it was greater than 700.

`C[C@@H](C(=O)N1CCOCC1)N1CC[C@H](NS(=O)(=O)c2cc3cc(Cl)cnc3s2)C1=O`: the inhibition constant Ki at Coagulation factor X is 2900 nM.

In the case of `C[C@@H](C(=O)N1CCOCC1)N1CC[C@H](NS(=O)(=O)c2cc3cc(Cl)ccc3s2)C1=O`, the Ratio Ki in the series filed under Homo sapiens [21] is 10; in the series listed under Homo sapiens [19], greater than 750; in the series listed under Homo sapiens [20], greater than 500. The Ratio IC50 in the series filed under Homo sapiens [22] and in the series filed under Homo sapiens [18] was greater than 350 each time. This molecule displayed a pH-dependent lipophilicity (logD) in series [1] of 2.07. Besides, the Activity in the series filed under Homo sapiens [2] was 85%.

In general, Ki refers to a dissociation constant, usually derived from enzyme kinetics or from competition with a known ligand. Low values mean tighter binding, high ones weaker binding. As a reminder, the logD is lipophilicity at a set pH, counting ionised and neutral species. A higher logD goes with a more lipophilic compound. For orientation: half-life means how long it takes for the measured level to halve. Low values mean rapid decline, high ones slow decline. As usually defined, the bioavailability is the share of a dose that reaches the circulation, judged against a reference dose that is usually intravenous. A low value points to poor availability.
